This is an account of results in ChEMBL document CHEMBL1121694, “2-(Aminomethyl)phenols, a new class of saluretic agents. 3. Effects of functional group reorientation and modification” (1981).

The test system of assay [1] is Canis familiaris. Description: Compound was tested for the saluretic property in dogs after intravenous administration of 5 mg/kg; >900 micro equivalents of Na+ excreted per minute. Type of assay: functional, Canis lupus familiaris. In a few lines:
(§1)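 Each dog score comes from one animal (body weight 15.2-21 kg) given the dose as a single stat administration. The standard dose is 5 mg/kg unless another is designated. Protocol and scoring system are referenced to earlier work.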

The test system of another assay is Rattus norvegicus. The assay is described as follows: Evaluated for the saluretic property in rats after oral administration; score represents micro equivalents of Na+ excreted at a given mg/kg dose. Type of assay: functional. In a few lines: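 The score is the geometric mean of three animals per cage, with three cages per dose. Protocol and scoring system are referenced to earlier work.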

Assay [2] deals with Canis familiaris. Description: Tested for the saluretic property in dogs after intravenous administration of 5 mg/kg; 0-99 micro equivalents of Na+ excreted per minute. Type of assay: functional, Canis lupus familiaris. The procedure, abridged:
as §1

In assay [3] the test system is Canis familiaris. The assay is described as follows: Compound was tested for the saluretic property in dogs after intravenous administration of 5 mg/kg; 100-249 micro equivalents of Na+ excreted per minute. Format: functional, Canis lupus familiaris.
The subject of assay [4] is Canis familiaris. The assay is described as follows: Compound was evaluated for the saluretic property in dog after iv administration; score represents micro equivalents of Na+ excreted at a given mg/kg dose. Format: functional, Canis lupus familiaris. The procedure, abridged:
as §1

Assay [5] concerns Canis familiaris. The assay is described as follows: Compound was tested for the saluretic property in dogs after intravenous administration of 1 mg/kg; >900 micro equivalents of Na+ excreted per minute. Type of assay: functional, Canis lupus familiaris. The procedure, abridged:
as §1

The test system of assay [6] is Canis familiaris. The assay is described as follows: Compound was tested for the saluretic property in dogs after intravenous administration of 5 mg/kg; 600-799 micro equivalents of Na+ excreted per minute. Format: functional, Canis lupus familiaris. The procedure, abridged: as §1
The test system of assay [7] is Canis familiaris. Description: Compound was tested for the saluretic property in dogs after intravenous administration of 5 mg/kg; 800-899 micro equivalents of Na+ excreted at a given mg/kg dose. Format: functional, Canis lupus familiaris. The procedure, abridged: as §1
In assay [8] the test system is Canis familiaris. The assay is described as follows: Compound was tested for the saluretic property in dogs after intravenous administration of 5 mg/kg; activity above 5 mg/kg. Type of assay: functional, organism-based. To be noted: Canis lupus familiaris. The procedure, abridged: as §1
For assay [9], the system named is Canis familiaris. Description: Compound was tested for the saluretic property in dogs after intravenous administration of 10 mg/kg. Type of assay: functional, Canis lupus familiaris. The procedure, abridged: as §1

`COc1c(Cl)c(O)c(CN)c(OC)c1Cl.Cl`: the Score was 6 in the assay on Canis familiaris [1] and 5 in the assay with Rattus norvegicus.

On to `Cl.NCc1c(N)c(Cl)cc(Cl)c1Cl`, for which the Score in the assay with Canis familiaris [2] was 0.

As for `Cl.NCc1cc(Cl)cc(Cl)c1`, the Score with Rattus norvegicus and in the assay with Canis familiaris [2] was 0 in each case. Take `Cl.NCC(O)c1c(O)c(Cl)cc(Cl)c1Cl` (centres undefined): the Score in the assay on Rattus norvegicus was found to be 0; in the assay with Canis familiaris [3], 1.

For `Nc1c(O)c(Cl)cc(Cl)c1Cl`, the Score in the assay on Rattus norvegicus stood at 0. Regarding `O=Cc1c(O)c(Cl)cc(Cl)c1Cl`, the Score in the assay with Rattus norvegicus and in the assay on Canis familiaris [2] was 0 each time. On to `CC(C)(C)c1cc(Cl)c(O)c(CCCN)c1`, for which, in the assay with Canis familiaris [4], the Score is recorded as 0. Take `Cl.NCc1cc(Cl)c(O)c(Cl)c1Cl`: the Score with Rattus norvegicus and with Canis familiaris [2] was 0 in each case.

`CC(C)(C)c1cc(I)c(O)c(C(=O)O)c1`: the results for the Score in the assay on Rattus norvegicus and in the assay on Canis familiaris [3] were 0 and 1, respectively.

As to `NS(=O)(=O)c1cc2c(cc1Cl)NCNS2(=O)=O` [HYDROCHLOROTHIAZIDE], the Score is listed as 2 in the assay on Rattus norvegicus and 1 in the assay on Canis familiaris [3]. Regarding `CC(C)(C)c1cc(Cl)c(O)c(CN)c1.Cl`, the Score in the assay on Canis familiaris [1] and in the assay on Rattus norvegicus was 6 each time. As to `NS(=O)(=O)c1cc(C(=O)O)c(NCc2ccco2)cc1Cl` [FUROSEMIDE], the results for the Score in the assay on Rattus norvegicus and in the assay on Canis familiaris [5] were 3 and 6, respectively.

With `CC(C)(C)c1cc(I)c(O)c(CN)c1.Cl`, the Score with Canis familiaris [6] amounted to 4; in the assay on Rattus norvegicus it was 6.

Consider `COc1c(Cl)c(O)c(C(=O)O)c(OC)c1Cl`, for which the Score in the assay on Rattus norvegicus and in the assay with Canis familiaris [2] was 0 each time. `Cl.NCc1c(O)c(Cl)cc(Cl)c1Cl`: the Score is 5 with Canis familiaris [7] and 3 in the assay on Rattus norvegicus. `Cl.NCCc1c(O)c(Cl)cc(Cl)c1Cl`: the Score with Rattus norvegicus and with Canis familiaris [3] was 1 each time. Take `NS(=O)(=O)c1c(O)c(Cl)cc(Cl)c1Cl`: the Score in the assay on Rattus norvegicus is on record as 0. The same measure, in the same setting: as for `O=C(O)c1c(O)c(Cl)cc(Cl)c1Cl`, the figure is 0.

`NCc1cc(Cl)cc(Cl)c1O`: the Score entry with Canis familiaris [8] is “activity above 5 mg/kg”; in the assay on Rattus norvegicus, 2. For the compound `OCc1c(O)c(Cl)cc(Cl)c1Cl`, the Score with Rattus norvegicus and in the assay on Canis familiaris [2] was 0 throughout. `COc1c(Cl)c(O)c(C=O)c(OC)c1Cl`: the Score in the assay with Rattus norvegicus and in the assay with Canis familiaris [2] was 0 in each case.

In the case of `NCc1c(Cl)cc(Cl)c(O)c1Cl`, the Score with Canis familiaris [9] and with Rattus norvegicus was 0 throughout.
